In assay [1] the target is T1, Glycogen synthase kinase-3 (Homo sapiens, UniProt P49840+P49841). Description: (§1) Residual porcine GSK-3-alpha/beta kinase activity with L240C/N297Q mutant cytochrome P450 2A6 extract. In kind it is protein assay. Conditions: Sus scrofa; target entry is the homologue from another species. Summed up:
(§2)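 E. coli expressing the P450 2A6 variant plus reductase were grown 42 h at 30 °C with the indole added. DMSO extract (0.3 µL) was tested on axin-purified porcine GSK-3α/β with GS-1 peptide in buffer A, 15 µM [γ-33P]ATP, 30 °C. Residual activity given as % of a DMSO control. Means of duplicates.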

In assay [2] the target is T1, Glycogen synthase kinase-3. Description: (§3) Residual porcine GSK-3-alpha/beta kinase activity with L240C mutant cytochrome P450 2A6 extract. Type of assay: protein assay. The conditions noted are these: Sus scrofa; target entry is the homologue from another species. In short, it runs like this:
as §2

For assay [3], the target named is T2, Cyclin-dependent kinase 5/CDK5 activator 1 (Homo sapiens) (UniProt Q00535+Q15078). Description: Residual Cyclin-dependent kinase 5-p35nck5a activity with L240C-mutant cytochrome P450 2A6 extract. Type of assay: protein-complex assay.
Assay [4] concerns the target T2, Cyclin-dependent kinase 5/CDK5 activator 1 (Homo sapiens). Description: Residual Cyclin-dependent kinase 5-p35nck5a activity with L240C/N297Q mutant cytochrome P450 2A6 extract. Type of assay: protein-complex assay. Summed up: (§4)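 The indole was fed to E. coli expressing the P450 2A6 variant with NADPH-P450 reductase, grown 42 h at 30 °C. Extract in DMSO (0.3 µL) was added to the CDK5/p25 histone H1 assay: buffer C, 15 µM [γ-33P]ATP, 30 °C. Residual activity given as % of a DMSO-only control. Means of duplicates.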

For assay [5], the target named is T1, Glycogen synthase kinase-3. The assay is described as §1. In kind it is protein assay. The arrangement: concentration or dose not given beside the values. Conditions: Sus scrofa; target entry is the homologue from another species. Summed up: as §2
Assay [6] concerns the target T1, Glycogen synthase kinase-3. The experiment in a line: Inhibition of porcine GSK-3-alpha/beta kinase. In kind it is protein assay, Sus scrofa. The conditions noted are these: target entry is the homologue from another species. In short, it runs like this: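 Porcine brain GSK-3α/β, purified on immobilized axin and diluted 1/100 in 1 mg/mL BSA with 10 mM DTT. Substrate GS-1 phosphopeptide in buffer A (Tris-HCl pH 7.5, MgCl2, EGTA, DTT, heparin) with 15 µM [γ-33P]ATP, 30 min at 30 °C. Read by P81 filter binding and scintillation counting. Duplicates; IC50 as % of control activity.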

In assay [7] the target is Cyclin-dependent kinase 5/CDK5 activator 1 (Homo sapiens, UniProt Q00535). The experiment in a line: Inhibition of Cyclin-dependent kinase 5-p35nck5a. Type of assay: protein-complex assay. In short, it runs like this:
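Recombinant CDK5 and p25 (truncated p35), each expressed in E. coli as a GST fusion and glutathione-agarose purified, mixed in equal amounts. Read by P81 filter capture and scintillation counting. Expressed as % of uninhibited activity. Duplicates; IC50 determined.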

In assay [8] the target is T1, Glycogen synthase kinase-3. Description: Residual porcine GSK-3-alpha/beta kinase activity with wild-type cytochrome P450 2A6 extract. In kind it is protein assay. The conditions noted are these: Sus scrofa, target entry is the homologue from another species. Summed up: as §2
The target in assay [9] is T2, Cyclin-dependent kinase 5/CDK5 activator 1 (Homo sapiens). The experiment in a line: Residual Cyclin-dependent kinase 5-p35nck5a activity with wild-type cytochrome P450 2A6 extract. Type of assay: protein-complex assay. In short, it runs like this:
as §4

The target of assay [10] is Cyclin-dependent kinase 1/cyclin B (Marthasterias glacialis). Description: Inhibition of Cyclin-dependent kinase 1-cyclin B of M-phase Marthasterias glacialis oocytes.
Assay [11] concerns the target T1, Glycogen synthase kinase-3. The assay is described as §3. Type of assay: protein assay. The conditions noted are these: Sus scrofa; target entry is the homologue from another species. Summed up:
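GSK-3α/β from porcine brain, purified on immobilized axin and diluted 1/100, assayed in buffer A with GS-1 peptide substrate and 15 µM [γ-33P]ATP for 30 min at 30 °C. Phosphate incorporation read on P81 filters by scintillation counting. Bacterial extract in DMSO added; residual activity given as % of DMSO control, mean of duplicates.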
This is another data set of the same source.

Drawing on ChEMBL document CHEMBL1149190, “Generation of new protein kinase inhibitors utilizing cytochrome p450 mutant enzymes for indigoid synthesis” (J Med Chem, 2004), this text covers residual activity and IC50 for 21 compounds.

Sequence of Cyclin-dependent kinase 5/CDK5 activator 1 (Q00535 whole entry, the tested form may be a part): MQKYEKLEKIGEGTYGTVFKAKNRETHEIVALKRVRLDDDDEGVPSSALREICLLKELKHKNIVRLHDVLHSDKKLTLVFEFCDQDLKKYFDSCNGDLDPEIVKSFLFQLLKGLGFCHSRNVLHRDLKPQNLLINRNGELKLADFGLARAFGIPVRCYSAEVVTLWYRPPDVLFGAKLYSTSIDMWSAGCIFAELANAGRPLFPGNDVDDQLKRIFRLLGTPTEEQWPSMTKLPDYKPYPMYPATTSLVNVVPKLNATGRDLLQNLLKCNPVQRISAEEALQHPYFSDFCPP
Sequence of Cyclin-dependent kinase 5/CDK5 activator 1 (Q15078 whole entry, further chain, the tested form may be a part): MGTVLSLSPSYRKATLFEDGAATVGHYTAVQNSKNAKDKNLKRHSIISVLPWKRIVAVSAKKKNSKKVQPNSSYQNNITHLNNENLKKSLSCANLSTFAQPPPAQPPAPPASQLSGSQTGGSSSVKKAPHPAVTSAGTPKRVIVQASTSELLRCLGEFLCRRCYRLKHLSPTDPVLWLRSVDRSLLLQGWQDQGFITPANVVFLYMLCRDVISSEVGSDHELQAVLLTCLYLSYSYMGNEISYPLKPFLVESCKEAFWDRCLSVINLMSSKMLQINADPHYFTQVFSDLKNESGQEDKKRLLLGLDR
T2 sequence (Q00535 whole entry): as the sequence (Q00535 whole entry, the tested form may be a part) above
T2 sequence (Q15078 99-307 partner limits assumed): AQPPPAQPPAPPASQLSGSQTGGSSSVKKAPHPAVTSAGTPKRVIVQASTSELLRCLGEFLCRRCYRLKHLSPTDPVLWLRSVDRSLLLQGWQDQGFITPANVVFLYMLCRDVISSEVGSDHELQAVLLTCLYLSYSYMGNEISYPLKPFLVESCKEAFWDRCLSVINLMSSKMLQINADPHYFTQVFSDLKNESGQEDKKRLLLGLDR
T1 sequence (P49840 whole entry, looked up): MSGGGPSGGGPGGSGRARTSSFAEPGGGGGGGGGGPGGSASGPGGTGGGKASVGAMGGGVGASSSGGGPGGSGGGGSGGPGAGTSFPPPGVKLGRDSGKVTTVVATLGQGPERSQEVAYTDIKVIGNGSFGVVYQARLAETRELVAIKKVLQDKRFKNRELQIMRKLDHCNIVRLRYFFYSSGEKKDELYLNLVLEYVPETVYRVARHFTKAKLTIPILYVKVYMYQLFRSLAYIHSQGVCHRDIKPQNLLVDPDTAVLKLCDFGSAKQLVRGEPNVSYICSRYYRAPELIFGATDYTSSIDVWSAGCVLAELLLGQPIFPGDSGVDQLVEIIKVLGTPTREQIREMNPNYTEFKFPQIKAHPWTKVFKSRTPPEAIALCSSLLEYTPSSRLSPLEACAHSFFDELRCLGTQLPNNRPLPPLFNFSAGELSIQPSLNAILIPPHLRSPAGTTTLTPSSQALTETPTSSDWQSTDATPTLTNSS
T1 sequence (P49841 whole entry, looked up): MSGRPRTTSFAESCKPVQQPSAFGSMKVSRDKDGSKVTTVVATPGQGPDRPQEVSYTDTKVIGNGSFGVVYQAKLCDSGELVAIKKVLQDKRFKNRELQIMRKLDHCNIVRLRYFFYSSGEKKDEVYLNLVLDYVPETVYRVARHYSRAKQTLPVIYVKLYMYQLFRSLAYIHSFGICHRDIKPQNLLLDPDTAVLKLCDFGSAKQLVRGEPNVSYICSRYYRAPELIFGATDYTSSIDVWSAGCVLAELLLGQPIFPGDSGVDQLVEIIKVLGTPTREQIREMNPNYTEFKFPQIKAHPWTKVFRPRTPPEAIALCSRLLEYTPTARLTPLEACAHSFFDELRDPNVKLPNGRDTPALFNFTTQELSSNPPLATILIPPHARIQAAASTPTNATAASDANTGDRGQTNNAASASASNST

Turning to `Brc1ccc2[nH]ccc2c1`, the residual activity in assay [1] is 25%; in [2], 22%; in assay [3], 44%; in assay [4], 56%.
Take `c1cnc2[nH]ccc2c1`: the residual activity came out at 89% in [5] and 103% in [4].
For `Nc1ccc2[nH]ccc2c1`, the residual activity in assay [5] was 42%; in assay [4] it was 73%.
Regarding `Cc1ccc2[nH]c(O)c(C3=Nc4ccccc4C3=O)c2c1`, the IC50 (commonly the midpoint of a concentration-inhibition curve) in [6] was 800 nM; in assay [7], 5000 nM.
Consider `Fc1ccc2cc[nH]c2c1`, for which the residual activity in assay [5] stood at 87%; in [4], 97%.
On to `c1ccc2[nH]ccc2c1`, for which the residual activity in assay [8] was 68%; in assay [5], 76%; in assay [4], 81%; in assay [9], 78%.
Take `COc1ccc2c(c1)C(=O)C(c1[nH]c3ccccc3c1O)=N2`: the IC50 in assay [6], in assay [7] and in assay [10] was over 100000 nM each time.
Consider `COc1ccc2[nH]c(O)c(C3=Nc4ccccc4C3=O)c2c1`, for which the IC50 in assay [6] came out at 800 nM; in assay [7], 1200 nM; in assay [10], 1500 nM.
`O=C1/C(=C2\Nc3ccccc3C2=O)Nc2ccccc21` [INDIGO]: the IC50 in assay [6] and in [7] was over 100000 nM each time.
Regarding `COc1ccc2[nH]ccc2c1`, the residual activity came out at 55% in [11], 3% in [5], 87% in [3] and 3% in [4].
Turning to `Cc1ccc2c(c1)C(=O)C(c1c(O)[nH]c3ccccc13)=N2`, the figures for the concentration for half-maximal inhibition (IC50) in [6] and in [7] were 550 nM and 1900 nM, respectively.
With `COc1ccc2c(c1)C(=O)C(c1c(O)[nH]c3ccc(OC)cc13)=N2`, the IC50 in assay [6] turned out to be 200 nM; in assay [7], 800 nM; in assay [10], 400 nM.
Consider `COc1cc2cc[nH]c2cc1OC`, for which the residual activity in assay [5] was found to be 62%; in assay [4], 80%.
Turning to `COc1ccc2c(c1)C(=O)C(c1c(O)[nH]c3ccccc13)=N2`, the IC50 in assay [6] worked out at 600 nM; in assay [7], 1200 nM; in [10], 2100 nM.
For `COc1ccc2c(c1)C(=O)C(c1[nH]c3ccc(OC)cc3c1O)=N2`, in that order: 6000 nM, 26000 nM and 1200 nM.
As for `Cc1cccc2cc[nH]c12`, the residual activity was found to be 59% in assay [5] and 90% in [4].
As for `Cc1ccc2[nH]ccc2c1`, the residual activity was determined as 45% in [8], 15% in [5], 19% in assay [4] and 89% in [9].
Turning to `O=[N+]([O-])c1ccc2cc[nH]c2c1`, the residual activity was found to be 63% in [8] (in the assay text read “cytochrome P450 2A6 L240C/N297Q mutant” for “wild-type cytochrome P450 2A6”) and 107% in [4].
Regarding `Clc1cccc2cc[nH]c12`, the results for the residual activity in assay [1] and in assay [4] were 110% and 82%, respectively.
In [6], `O=C1Nc2ccccc2/C1=C1/Nc2ccccc2C1=O` [INDIRUBIN] registered an IC50 of 2500 nM.
On to `COC(=O)c1ccc2[nH]ccc2c1`, for which the residual activity in [5] is 71%; in [4] it was 99%.
